NF-kB neuron act – activators of NF-kB expression in neurons, primary screen, cell-based, HTS. human neuronal cells, NF-kB reporter expression; active compounds read high. AID 1239, 2008. hit rate 1.6% among 190,000. fold change at 12.5 µM; in the data active = fold change above about 3.3
APP 5'UTR act – activators of APP 5'UTR luciferase reporter, primary screen, SH-SY5Y cells; SH-SY5Y APP 5'UTR luciferase reporter, luminescence; zero percent = DMSO vehicle wells; activation, % at 2 µM; hit rate 1% among 190,000;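 active = activation above a set limit, based on mean plus 3 SD of controls, cut at about 140% in these data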
STAT3 blocker – IL-6 driven STAT3 reporter inhibitors, primary screen, U3A cells, luciferase, luminescence, MLSCN library; IL-6 STAT3-luciferase reporter; host cell line lacks STAT1; inhibition, % at 5.5 µM; hit rate 0.89% among 190,000;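 active = inhibition above the mean inhibition across all screened compounds plus 3 SD, cut at about 44% in these data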;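 also: 0% = DMSO only wells and 100% = 100 µM nifuroxazide control wells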
STAT1 inh – STAT1 signaling inhibitors, primary screen, cell-based, HTS, luciferase reporter | NIH 3T3 STAT1-luciferase reporter, IFN-gamma, luminescence | inhibition, % at 5.5 µM | hit rate 0.35% among 200,000 | AID 920, 2007;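 active = inhibition above a set limit, the mean inhibition across all tested compounds plus 3 SD, cut at about 34% in these data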;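 also: 0% = IFN-gamma with DMSO and 100% = IFN-gamma with 300 µM nifuroxazide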
STAT3 activator – IL-6 driven STAT3 reporter potentiators, primary screen, U3A cells, luciferase, luminescence, MLSCN library | IL-6 STAT3-luciferase reporter; 100% = signal with IL-6 EC80 alone | activation (% of control), % at 5.6 µM | hit rate 0.91% among 190,000 | AID 871, 2007;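 active = activation above the screen-wide mean of compound activation plus 3 SD, cut at about 130% in these data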;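 also: 0% = background luminescence of wells with medium and substrate only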
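Assay system – human STAT1-deficient U3A cells with stable STAT3-luciferase reporter · Also added – IL-6 (33 ng/mL) · Schedule – compound 1 h, then IL-6 6 h at 37 °C · Technique – reporter luminescence signal · Evaluation – % activation versus median of IL-6-stimulated wells · Benchmarks – IL-6-only wells as 100% reference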
STAT1 act – STAT1 signaling activators, primary screen, cell-based, HTS, luciferase reporter. NIH 3T3 STAT1-luciferase reporter, IFN-gamma, luminescence; 100% = IFN-gamma alone, no compound. activation (% of control), % at 5.5 µM. hit rate 2.6% among 200,000. AID 932, 2007;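 active = activation above the screen-wide mean activation plus 3 SD, cut at about 130% in these data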;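 also: raw ratio to IFN-gamma control signal so 100% means no change and 0% no light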
* marks the source's active call; other numbers are inactive results; · = no result given. Hits are enriched below; roughly 5.1% of the tested compounds scored in any of these assays.

SMILES	NF-kB neuron act	APP 5'UTR act	STAT3 blocker	STAT1 inh	STAT3 activator	STAT1 act
CN(C1CCCC1)C1CCN(C(=S)Nc2cc(F)cc(F)c2)CC1	1.3	-7	0	-3	103	102
Cc1cc(C(=O)CN2C(=O)c3cccc(N)c3C2=O)c(C)n1Cc1cccs1	2.8	·	-43	-51	134*	147*
Cn1cc(CNCc2ccccc2OCC(O)CN2CCc3ccccc3C2)cn1 (stereo not given)	0.79	-13	0	3	105	96
COc1cccc(C(=O)Oc2c(CN3CCOCC3)cc(Cl)c3cccnc23)c1	4.6*	-38	7	-2	96	102
CCNC(=S)NNC(=O)c1ccc(OC(F)F)cc1	1.3	-4	-4	0	103	100
Cc1ccc(C(=O)Nc2ccccc2N2CCCCC2)cc1[N+](=O)[O-]	1.3	-7	4	1	100	99
O=C(Cc1ccccc1)Nc1nc2ccccc2s1	7.1*	54	-8	-32	108	125
CCOC(=O)c1sc(NC(=O)c2cccs2)cc1C	4*	168*	42	-42	70	138*
O=C(CCc1ccccc1)Nc1ccccc1	1.9	29	10	-17	95	114
Cc1ccc2nc3sc(C(=O)NCc4ccco4)c(N)c3cc2c1	3.7*	179*	40	-40	70	139*
C/C(=N\Nc1cccc2cccnc12)c1ccccn1	0.97	272*	68*	41*	48	61
O=C(NCCOc1ccccc1F)c1cc(F)c(F)cc1Cl	3.2	124	18	-33	84	134*
COc1ccc(NC(=O)N2CCCc3ccccc32)cc1	1.4	7	9	14	94	87
O=C(Cn1cnc2c(oc3ccccc32)c1=O)c1ccccc1	2.7	102	-1	-53	105	148*
O=C(N/N=C/c1ccc(Cl)cc1Cl)c1n[nH]c2c1CCCC2	1.1	-10	-5	-22	105	120
O=C(NCC1COc2ccccc2O1)c1ccc(Cl)cc1 (stereo not given)	2.9	75	-3	-44	105	140*
O=C(Cc1c(O)c2ccccc2[nH]c1=O)NC1CCCCCC1	1.3	21	7	11	98	88
O=C(O)CCC(=O)N1CCN(c2nc3ccccc3s2)CC1	1.2	4	4	-7	98	106
CCCCN1CCc2c([nH]c3ccccc23)C1=O	1.9	37	4	-39	102	137*
Clc1ccccc1Cn1nnc(-c2ccccc2)n1	2.3	49	-2	-46	109	141*
COc1cc(C(=O)Oc2c(CN3CCOCC3)cc(Cl)c3cccnc23)cc(OC)c1OC	3.8*	-39	2	-5	106	105
C/C(=C\C(=O)N1CCc2ccccc21)C(=O)O	1.1	-11	-13	6	118	94
O=C(O)c1nn2cc(CCO)cnc2c1Cl	1.2	12	-1	-4	104	103
Cc1ccc(NC(=O)Nc2ccc3c(c2)N(C)C(=O)CS3)nc1	1.1	-1	33	-31	74	129*
CCc1ccccc1NC(=S)N(Cc1ccc(C(=O)O)cc1)Cc1ccc(OC)c(OC)c1	1.1	-14	24	-11	88	109
SMILES	NF-kB neuron act	APP 5'UTR act	STAT3 blocker	STAT1 inh	STAT3 activator	STAT1 act
O=S(=O)(c1cnc(Cl)c(Br)c1)N1CCCCCC1	1.9	2	-7	-5	104	104
Nc1ccc2oc(-c3cc(Br)ccc3Cl)nc2c1	0.5	-47	17	3	92	97
CCCS(=O)(=O)c1ccc(COC(=O)c2cccc(NC(=O)C(C)C)c2)cc1	·	11	11	10	96	91
COc1ccc(-c2cc(=O)c3cc(C)ccc3[nH]2)cc1	6.5*	99	9	-55	90	150*
Cc1ccc(S(=O)(=O)N(C)C)cc1NC(=O)CCc1c[nH]c2ccccc12	1.4	7	25	5	86	94
CCc1cc2c(=O)c(-c3nc(C)cs3)coc2cc1OC(C)C(=O)NCCO (stereo not given)	0.53	9	17	12	89	90
CCCOc1ccc(N2C(=O)CC(SCc3nc4ccccc4[nH]3)C2=O)cc1 (stereo not given)	0.97	-6	1	8	101	91
Oc1ccc2c(c1)oc1cc(O)ccc12	7*	2	9	6	96	95
O=[N+]([O-])c1cc(/C=N/NC(=S)Nc2ccccc2Cl)ccc1Cl	1.6	-2	4	-17	100	114
O=S(=O)(NCc1cn2ccsc2n1)c1ccc(Oc2ccccc2)cc1	0.77	9	62*	23	52	79
CC1=C(C)CC(C(=O)NCC(=O)c2ccccc2)C(C(=O)O)C1 (stereo not given)	1.6	89	-20	-36	117	133*
CN(C)S(=O)(=O)c1ccc(C(=O)NCCOc2ccccc2)cc1	2.8	·	-16	-41	116	131*
Cc1cccc(/C=C/c2nc3ccccc3c(=O)n2Cc2ccccc2)c1	0.86	-5	8	1	96	99
O=C(COC(=O)COc1ccc2ccccc2c1)NCC(F)(F)F	1.2	6	0	1	102	98
COc1ccc(CCC(=O)N2CCc3ccccc32)cc1	2.2	37	20	-36	84	133*
O=C(CCc1ccccc1)Nc1ccccc1F	3.5*	·	-2	-46	102	144*
NC(=O)CSc1nnc(Cn2cnc3ccccc32)o1	1.4	1	7	8	99	91
Cc1cc(C(=O)NCc2cc(C(=O)O)co2)co1	1.1	-8	9	9	97	91
Cn1c(-c2ccc(Br)o2)nc2ccccc21	4.5*	135	11	-44	92	140*
Cc1ccccc1C(=O)c1cccn1CC(=O)NCCCN1CCc2ccccc2C1	0.76	5	-2	-6	106	102
CCc1ccc(NS(=O)(=O)c2cccc3nonc23)cc1	0.89	-17	5	-1	103	101
COc1ccc(NC(=O)Nc2nc3c(s2)CCCC3)cc1	4.9*	150*	5	-53	98	148*
O=C(NCCc1ccncc1)c1ccccc1F	1.1	12	6	-1	98	101
Cc1ccc(-c2nn(-c3ccccc3)cc2C=O)o1	4.5*	144*	1	-47	101	143*

Screening results (PubChem)
